Published values collected from several papers.
Lines come from different studies, so protocols differ.
Target: Ephrin type-A receptor 4 (EPHA4, Homo sapiens, UniProt P54764)

Cc1nc(N2CC[C@@H](O)C2)ncc1-c1cc(C(F)(F)F)cc2[nH]ncc12
remaining binding (cell-free assay, competition with immobilised ligand; 1 µM): 100%

O=C1NC(=O)c2cc(Nc3ccc(F)cc3)c(Nc3ccc(F)cc3)cc21
remaining signal (cell-free assay; 0.5 µM): 94%

CS(=O)(=O)N1CCCC(NC(=O)[C@H](CCC2CCCCC2)NC(=O)c2ccc(CNC(=O)c3cnc4ccccn34)cc2)C1 (stereo partly shown)
remaining binding (cell-free assay, competition with immobilised ligand; 0.1 µM): 98%

Cc1ccc(C(=O)Nc2ccc(CN3CCN(C)CC3)c(C(F)(F)F)c2)cc1C#Cc1cnc2cccnn12
remaining signal (cell-free assay; 23.5 nM): 22%

CC(C)(C)c1nc2c(s1)c1nc(N)ncc1c1ccc(NS(=O)(=O)c3c(F)cccc3F)c(F)c12
remaining activity (enzyme activity, inhibitor, radiometric; 1 µM): 99%

Oc1cccc(-c2nc(N3CCOCC3)c3oc4ncccc4c3n2)c1
remaining activity (enzyme activity, inhibitor; 10 µM): 103%

COc1cc2ncnc(Nc3ccc(Oc4ccccc4)c(C)c3C)c2cc1OC
inhibition (enzyme activity, inhibitor; 1 µM): 10%

CCCCN(CCCC)C(=O)CN1C[C@@H](c2cc(OC)c3c(c2)OCO3)[C@H](C(=O)O)[C@H]1CC(C)(C)CCC
remaining binding (cell-free assay, competition with immobilised ligand; 1 µM): 95.7%

O=C(Nc1cnn(-c2csc(C(=O)NC3COC3)c2)c1)Nc1c(F)cccc1Cl
remaining activity (enzyme activity, inhibitor; 5 µM): 89.1%

COc1cc(Nc2cnc(C#N)c(O[C@H](C)CN(C)C)n2)ncc1-c1cnn(C)c1
remaining activity (enzyme activity, inhibitor, radiometric; 1 µM): 73%

CNC(=O)c1cc2c(Oc3ccc(NC(=O)C4(C(=O)Nc5ccc(F)cc5)CC4)cc3)ccnc2cc1OC
inhibition (enzyme activity, inhibitor, radiometric; 1 µM): 83%

CS(=O)(=O)N1CCCC(NC(=O)[C@H](CCC2CCCCC2)NC(=O)c2ccc(CNc3ncnc4c3nnn4-c3ccccc3)cc2)C1 (stereo partly shown)
remaining binding (cell-free assay, competition with immobilised ligand; 0.1 µM): 76%

Cc1ccc(C(=O)NCc2ccsc2)cc1C#Cc1cn(C(C)C)c2ncnc(N)c12
activity vs control (enzyme activity, inhibitor; 1 µM): 6%

Cc1noc([C@H]2C[C@@H](c3ccc(C(F)(F)F)cc3)CN(C(=O)N3CCS(=O)(=O)C3)C2)n1
remaining binding (cell-free assay, competition with immobilised ligand; 1 µM): 100%

CCN(CC)CCNC(=O)c1c(C)[nH]c(/C=C2\C(=O)Nc3ccc(F)cc32)c1C
inhibition (enzyme activity, inhibitor; 0.3 µM): 1%

FC(F)c1nc2ccccc2n1-c1nc(N2CCOCC2)nc(N2CCOCC2)n1
remaining activity (enzyme activity, inhibitor; 10 µM): 87%

Cn1nc(C(F)(F)F)cc1-c1cnc(N2CCc3cc(S(=O)(=O)Nc4c(F)cc(Cl)cc4F)cc(N4CCCC4=O)c32)nc1
remaining binding (cell-free assay, competition with immobilised ligand; 1 µM): 97%

CC(C)(O)[C@H]1CC[C@H](Nc2ccc3ncc(-c4cccc(C(F)(F)F)c4)n3n2)CC1
remaining activity (enzyme activity, inhibitor; 1 µM): 98.8%

Cc1c(NC(=O)c2cc(C(N)=O)nc3cc(F)ccc23)c(C(F)(F)F)nn1Cc1ccc(C#N)cc1
remaining binding (cell-free assay, competition with immobilised ligand; 1 µM): 99%

Cc1ccc(Nc2nccc(N(C)c3ccc4c(C)n(C)nc4c3)n2)cc1S(N)(=O)=O
inhibition (enzyme activity, inhibitor; 0.3 µM): 3%

Cc1sc(C(=O)NC2COC2)cc1-n1cc(NC(=O)Nc2c(F)cccc2Cl)cn1
remaining activity (enzyme activity, inhibitor; 10 µM): 116%

COc1cc(Cl)c(C(=O)N[C@@H](CN[C@H]2CC[C@@H](N)CC2)Cc2ccc(C#N)cc2)cc1-c1ccc(CN[C@H](C)c2ccc(C)cc2)o1
remaining activity (enzyme activity, inhibitor; 1 µM): 99%

N#CCCc1ccc2c(c1)-c1[nH]c3ccc([N+](=O)[O-])cc3c1CC(=O)N2
remaining signal (cell-free assay; 0.5 µM): 85.2%

Nc1c(C(=O)NCc2ccc(C(=O)NCCCC3CCCCC3)cc2)cnn1-c1ccccc1
remaining binding (cell-free assay, competition with immobilised ligand; 0.1 µM): 100%

CNC(=O)c1cc(Oc2ccc(NC(=O)Nc3ccc(Cl)c(C(F)(F)F)c3)cc2)ccn1
inhibition (enzyme activity, inhibitor; 0.3 µM): 7%
